According to ChEMBL document CHEMBL3297702, “Improving photodynamic inactivation of bacteria in dentistry: highly effective and fast killing of oral key pathogens with novel tooth-colored type-II photosensitizers” (J Med Chem, 2014):
Active and inactive are the calls of the source. No cut-off for these calls is given here.

What was measured:
Enterococcus faecalis [1] = assay: Photodynamic inactivation of Enterococcus faecalis ATCC 29212 assessed as reduction of log10 CFU at 1 uM incubated prior to irradiation with 25 j/cm'2 for 20 secs measured after 24 hrs by agar plating method (reference value: <1 no unit); format: functional
Procedure, shortened: (§1)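 E. faecalis ATCC 29212, aerobic overnight BHI culture at 37 °C, was harvested at stationary phase and suspended in PBS at 10^7–10^8 bacteria/mL. It was mixed 1:1 with PS to 0–250 µM final, held 10 s, then illuminated (1260 ± 50 mW/cm2) or kept dark. Dilutions were plated on Mueller-Hinton agar, aerobic 37 °C 24 h, CFU counted. Medians of three independent triplicate experiments, referred to untreated controls.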

Streptococcus mutans [2] = assay: Photodynamic inactivation of Streptococcus mutans ATCC 25175 assessed as reduction of log10 CFU at 100 uM incubated prior to irradiation with 50 j/cm'2 for 40 secs measured after 48 hrs by agar plating method (reference value: <1 no unit); format: functional
[3] = Photobleaching of the compound irradiated with laser energy at 405 nm for 5 mins; format: physicochemical; parameters: dose or concentration left out as unconfirmed
Actinomyces naeslundii [4] = assay: Photodynamic inactivation of Actinomyces naeslundii T14V assessed as reduction of log10 CFU at 10 uM incubated prior to irradiation with 50 j/cm'2 for 40 secs measured after 48 hrs by agar plating method (reference value: <1 no unit); format: functional
Procedure, shortened: (§2)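 A. naeslundii T14V grown overnight at 37 °C, shaken, aerobically in BHI broth. Harvested at stationary phase, resuspended in PBS to 10^7–10^8 bacteria/mL (OD600). Mixed 1:1 with PS (final 0–250 µM) or water, 10 s incubation, then blue photopolymerizer light (1260 ± 50 mW/cm2) or dark. Tenfold dilutions plated on blood agar, aerobic 37 °C 48 h, CFU counted; medians of three independent experiments in triplicate.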

Enterococcus faecalis [5] = assay: Photodynamic inactivation of Enterococcus faecalis ATCC 29212 assessed as reduction of log10 CFU at 10 uM incubated prior to irradiation with 25 j/cm'2 for 20 secs measured after 24 hrs by agar plating method (reference value: <1 no unit); format: functional; procedure, shortened: as §1
[6] = system: Aggregatibacter actinomycetemcomitans; assay: Photodynamic inactivation of Aggregatibacter actinomycetemcomitans ATCC 43718 assessed as reduction of log10 CFU at 100 uM incubated prior to irradiation with 50 j/cm'2 for 40 secs measured after 48 hrs by agar plating method (reference value: <1 no unit); format: functional, Y4
Procedure, shortened: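 A. actinomycetemcomitans ATCC 43718 cultured overnight in BHI broth under anaerobic conditions, 37 °C with shaking. Stationary-phase cells were spun down, taken up in PBS to 10^7–10^8/mL, and combined 1:1 with PS (final 0–250 µM) or water. After 10 s they were irradiated at 1260 ± 50 mW/cm2 or kept dark. Serial dilutions went onto BHI agar, incubated anaerobically at 37 °C for 48 h, and CFU were scored. Results are medians from 3 experiments × triplicate versus untreated controls.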

Enterococcus faecalis [7] = assay: Photodynamic inactivation of Enterococcus faecalis ATCC 29212 assessed as reduction of log10 CFU at 1 uM incubated prior to irradiation with 50 j/cm'2 for 40 secs measured after 24 hrs by agar plating method (reference value: <1 no unit); format: functional; procedure, shortened: as §1
[8] = Octanol-water partition coefficient, log P of the compound at 1 x 10^-4 mol at room temperature after 10 mins by UV/vis spectroscopic analysis; format: physicochemical
Enterococcus faecalis [9] = assay: Photodynamic inactivation of Enterococcus faecalis ATCC 29212 assessed as reduction of log10 CFU at 10 uM incubated prior to irradiation with 150 j/cm'2 for 120 secs measured after 24 hrs by agar plating method (reference value: <1 no unit); format: functional; procedure, shortened: as §1
Enterococcus faecalis [10] = assay: Photodynamic inactivation of Enterococcus faecalis ATCC 29212 assessed as reduction of log10 CFU at 5 uM incubated prior to irradiation with 150 j/cm'2 for 120 secs measured after 24 hrs by agar plating method (reference value: <1 no unit); format: functional; procedure, shortened: as §1
Streptococcus mutans [11] = assay: Photodynamic inactivation of Streptococcus mutans ATCC 25175 assessed as reduction of log10 CFU at 100 uM incubated prior to irradiation with 150 j/cm'2 for 120 secs measured after 48 hrs by agar plating method (reference value: <1 no unit); format: functional
Enterococcus faecalis [12] = assay: Photodynamic inactivation of Enterococcus faecalis ATCC 29212 assessed as reduction of log10 CFU at 5 uM incubated prior to irradiation with 25 j/cm'2 for 20 secs measured after 24 hrs by agar plating method (reference value: <1 no unit); format: functional; procedure, shortened: as §1
Enterococcus faecalis [13] = assay: Photodynamic inactivation of Enterococcus faecalis ATCC 29212 assessed as reduction of log10 CFU at 5 uM incubated prior to irradiation with 50 j/cm'2 for 40 secs measured after 24 hrs by agar plating method (reference value: <1 no unit); format: functional; procedure, shortened: as §1
Enterococcus faecalis [14] = assay: Photodynamic inactivation of Enterococcus faecalis ATCC 29212 assessed as reduction of log10 CFU at 100 uM incubated prior to irradiation with 150 j/cm'2 for 120 secs measured after 24 hrs by agar plating method (reference value: <1 no unit); format: functional; procedure, shortened: as §1
[15] = Induction of singlet oxygen generation measured over 20 mins by luminescence assay; format: physicochemical
Actinomyces naeslundii [16] = assay: Photodynamic inactivation of Actinomyces naeslundii T14V assessed as reduction of log10 CFU at 1 uM incubated prior to irradiation with 25 j/cm'2 for 20 secs measured after 48 hrs by agar plating method (reference value: <1 no unit); format: functional; procedure, shortened: as §2
Streptococcus mutans [17] = assay: Photodynamic inactivation of Streptococcus mutans ATCC 25175 assessed as reduction of log10 CFU at 100 uM incubated prior to irradiation with 25 j/cm'2 for 20 secs measured after 48 hrs by agar plating method (reference value: <1 no unit); format: functional
Enterococcus faecalis [18] = assay: Photodynamic inactivation of Enterococcus faecalis ATCC 29212 assessed as reduction of log10 CFU at 100 uM incubated prior to irradiation with 50 j/cm'2 for 40 secs measured after 24 hrs by agar plating method (reference value: <1 no unit); format: functional; procedure, shortened: as §1
Enterococcus faecalis [19] = assay: Photodynamic inactivation of Enterococcus faecalis ATCC 29212 assessed as reduction of log10 CFU at 10 uM incubated prior to irradiation with 50 j/cm'2 for 40 secs measured after 24 hrs by agar plating method (reference value: <1 no unit); format: functional; procedure, shortened: as §1
Enterococcus faecalis [20] = assay: Photodynamic inactivation of Enterococcus faecalis ATCC 29212 assessed as reduction of log10 CFU at 1 uM incubated prior to irradiation with 150 j/cm'2 for 120 secs measured after 24 hrs by agar plating method (reference value: <1 no unit); format: functional; procedure, shortened: as §1
Enterococcus faecalis [21] = assay: Photodynamic inactivation of Enterococcus faecalis ATCC 29212 assessed as reduction of log10 CFU at 100 uM incubated prior to irradiation with 25 j/cm'2 for 20 secs measured after 24 hrs by agar plating method (reference value: <1 no unit); format: functional; procedure, shortened: as §1
Enterococcus faecalis [22] = assay: Photodynamic inactivation of Enterococcus faecalis ATCC 29212 assessed as reduction of log10 CFU at 1 to 250 uM preincubated for 10 secs followed by irradiation with 150 j/cm'2 for 120 secs measured after 24 hrs by agar plating method; format: functional, organism-based; procedure, shortened: as §1

| Stability [3] | logP at 10 min [8] | Activity [15] | Structure (SMILES) | log10cfu (Enterococcus faecalis [1]) | log10cfu (Streptococcus mutans [2]) | log10cfu (Actinomyces naeslundii [4]) | log10cfu (Enterococcus faecalis [5]) | log10cfu [6] | log10cfu (Enterococcus faecalis [7]) | log10cfu (Enterococcus faecalis [9]) | log10cfu (Enterococcus faecalis [10]) | log10cfu (Streptococcus mutans [11]) | log10cfu (Enterococcus faecalis [12]) | log10cfu (Enterococcus faecalis [13]) | log10cfu (Enterococcus faecalis [14]) | log10cfu (Actinomyces naeslundii [16]) | log10cfu (Enterococcus faecalis [18]) | log10cfu (Enterococcus faecalis [19]) | log10cfu (Enterococcus faecalis [20]) | log10cfu (Enterococcus faecalis [21]) | also measured |
| --- | --- | --- | --- | --- | --- | --- | --- | --- | --- | --- | --- | --- | --- | --- | --- | --- | --- | --- | --- | --- | --- |
| Unstable | -1.3 | Active | C[N+](C)(CCO)CC1=Cc2cccc3cccc(c23)C1=O.[Cl-] | <1 | >6 | <5 | <3 | >6 | <1 | >6 | <3 | >6 | <1 | <1 | >6 | <1 | >6 | <3 | <1 | >6 | log10cfu (Streptococcus mutans [17]): >6 |
| Unstable | -1.4 | Active | C[N+](C)(C)CC1=Cc2cccc3cccc(c23)C1=O.[Cl-] | <1 |  |  | <1 |  | <1 | >6 | >6 |  | <1 | <3 | >6 |  | >6 | <3 | <3 | >6 | Activity (Enterococcus faecalis [22]): Active |
| Unstable | -1.3 | Active | O=C1C(C[n+]2ccccc2)=Cc2cccc3cccc1c23.[Cl-] | <1 | >6 | > 5 | <3 | >6 | <1 | >6 | >6 | >6 | <1 | <3 | >6 | <1 | >6 | >6 | <3 | >6 | Activity (Enterococcus faecalis [22]): Active; log10cfu (Streptococcus mutans [17]): >6 |
